Compound activity: PubChem BioAssay, Sanford-Burnham Center for Chemical Genomics
The list is not random: actives were taken first. Their share in the collection is about 1.7%.
STEP block – STEP phosphatase inhibitors, primary screen, biochemical, fluorescence intensity, uHTS. Tyrosine-protein phosphatase non-receptor type 5 (Homo sapiens), P54829. recombinant STEP, OMFP fluorogenic substrate. inhibition, % at 20 µM. 360,000 compounds, 0.25% hits. AID 588621, 2011;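 active means inhibition at 20 µM, scaled per plate between control wells, above about 37%, limit read from the data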;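 further: 0% = DMSO with enzyme and substrate and 100% = substrate only without enzyme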
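medium = Bis-Tris buffer pH 6.0, 2.5 mM DTT, 0.005% Tween 20 | test system = STEP (striatal-enriched tyrosine phosphatase) enzyme, cell-free | measure = normalized % inhibition | compound dosing = 20 µM, 1% DMSO | also added = 25 µM OMFP | schedule = reaction 20 min, ambient temperature | measured by = fluorescence read at 480 nm ex / 540 nm em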
DNMT1 inh – human DNMT1 methyltransferase inhibitors, primary screen, biochemical, molecular beacon, fluorescence, HinP1I cleavage, uHTS | 360,000 compounds, 0.83% hits | DNA (cytosine-5)-methyltransferase 1 (Homo sapiens), P26358 | inhibition (reported as % activation of signal), % at 10 µM; in the data active means inhibition above about 50%
Target sequence (P26358 504-1616 limits assumed): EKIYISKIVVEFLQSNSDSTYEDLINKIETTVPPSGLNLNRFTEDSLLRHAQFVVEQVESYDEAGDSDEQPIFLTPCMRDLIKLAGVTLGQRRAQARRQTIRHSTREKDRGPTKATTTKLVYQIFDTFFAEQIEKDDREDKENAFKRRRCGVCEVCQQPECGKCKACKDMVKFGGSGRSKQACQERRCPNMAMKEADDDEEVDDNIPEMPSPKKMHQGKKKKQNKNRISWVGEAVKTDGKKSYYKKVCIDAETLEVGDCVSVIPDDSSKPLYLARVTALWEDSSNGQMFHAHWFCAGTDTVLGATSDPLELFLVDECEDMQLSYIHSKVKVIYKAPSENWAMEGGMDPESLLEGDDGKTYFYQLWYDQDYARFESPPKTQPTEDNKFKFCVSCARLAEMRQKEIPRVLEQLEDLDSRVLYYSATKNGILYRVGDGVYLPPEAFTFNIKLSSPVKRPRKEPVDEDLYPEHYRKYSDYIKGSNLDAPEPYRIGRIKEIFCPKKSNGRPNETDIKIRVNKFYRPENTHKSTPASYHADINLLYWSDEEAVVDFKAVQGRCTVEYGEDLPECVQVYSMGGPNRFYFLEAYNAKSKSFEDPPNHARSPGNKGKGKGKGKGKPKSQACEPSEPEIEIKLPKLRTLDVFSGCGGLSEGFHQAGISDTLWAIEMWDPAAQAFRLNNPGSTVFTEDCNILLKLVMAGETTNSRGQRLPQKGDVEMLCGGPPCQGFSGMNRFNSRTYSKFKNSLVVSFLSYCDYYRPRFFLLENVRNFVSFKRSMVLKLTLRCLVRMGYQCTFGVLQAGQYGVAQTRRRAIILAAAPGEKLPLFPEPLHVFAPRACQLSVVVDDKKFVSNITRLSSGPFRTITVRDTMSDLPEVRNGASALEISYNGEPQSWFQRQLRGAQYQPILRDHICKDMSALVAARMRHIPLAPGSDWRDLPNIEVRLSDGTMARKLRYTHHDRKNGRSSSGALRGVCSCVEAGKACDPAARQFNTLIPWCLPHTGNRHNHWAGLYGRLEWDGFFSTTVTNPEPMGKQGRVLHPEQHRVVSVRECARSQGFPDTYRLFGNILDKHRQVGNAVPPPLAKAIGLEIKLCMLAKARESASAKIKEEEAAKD
SUMO1-SIM PPI – modulators of SUMO1 protein-protein interactions, primary screen, biochemical, uHTS. SUMO1 binding to a labelled peptide, TR-FRET, 1 h. inhibition, % at 20 µM. 360,000 compounds, 0.33% hits. AID 602429, 2012; in the data active means inhibition above about 37%
LMPTP block – LMPTP phosphatase inhibitors, primary screen, biochemical, fluorescence intensity, uHTS; 360,000 compounds, 0.22% hits; recombinant LMPTP-A, OMFP fluorogenic substrate; Low molecular weight phosphotyrosine protein phosphatase (Homo sapiens), P24666; inhibition, % at 20 µM;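 active means compounds that cut the enzyme signal by at least half of the control window in the single-dose screen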;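 further: plate controls were DMSO wells with enzyme plus substrate for no effect and substrate without enzyme for full effect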
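Test system – LMPTP-A phosphatase enzyme · Quantity – 0.625 nM LMPTP-A final · Reagent – OMFP substrate, 400 µM final · Dosing – one test concentration per compound, 20 µM, with 3% DMSO overall · Timing – 50 min enzyme reaction at room temperature, protected from light · Detection – fluorescence intensity · Controls – substrate-only low control, DMSO enzyme-plus-substrate high control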
Scp1 inh – Scp-1 phosphatase inhibitors, primary screen, biochemical, colorimetric, uHTS; Carboxy-terminal domain RNA polymerase II polypeptide A small phosphatase 1 (Homo …; Recombinant Scp1, phosphopeptide, malachite green phosphate absorbance; inhibition, % at 20 µM; 340,000 compounds, 0.88% hits;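 active means inhibition above about 50% at 20 µM, limit read from the data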;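 further: plate controls were DMSO wells with enzyme for no effect and wells lacking enzyme for full effect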
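Times: enzyme reaction 45 min at room temperature, colour 5 min, stabilisation 30 min. Material: SCP-1 catalytic fragment, aa 76-261. Medium: Acidic Tris acetate buffer with magnesium and detergent. Signal: colorimetric free-phosphate detection, absorbance 630 nm. Read-out basis: % inhibition of SCP-1 phosphate liberation. Reagent: Phosphorylated 17-residue peptide substrate.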
Scp1 confirm – Scp-1 phosphatase inhibitors, retest, confirmation, biochemical, colorimetric, single concentration; shares compounds with Scp1 inh; recombinant SCP-1 catalytic domain, phosphate release, malachite green absorbance; inhibition, % at 20 µM; 2,500 compounds, 61% hits; AID 540281, 2011;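 further: plate controls were DMSO with enzyme for no effect and buffer wells lacking enzyme for full effect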
MG interference – colorimetric readout interference by compounds, confirmation, artefact control for Scp-1 inhibitor project, biochemical, single concentration. 2,500 tested, under 10 active. shares compounds with Scp1 inh. Colorimetric interference counterscreen, malachite green absorbance 630 nm. apparent inhibition (interference), % at 20 µM;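 further: compounds added after enzyme reaction finished so only phosphate colour detection is probed; plate controls were DMSO wells with completed Scp-1 reaction for no effect and substrate wells lacking enzyme for full effect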
Scp-1 Tm shift – Scp-1 binding by thermal shift, confirmation, orthogonal assay for Scp-1 inhibitor project, biophysical, differential scanning fluorimetry; shares compounds with Scp1 inh; Recombinant SCP1, Sypro Orange thermal shift Tm; thermal shift relative to vanadate control, % at 40 µM; 1,500 compounds, 25% hits;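 active means substances whose mean melting-temperature shift, as a percentage of the reference inhibitor's shift, reaches about 5.3%, limit read from the data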;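 further: 0% = Tm of DMSO wells and 100% = Tm with sodium orthovanadate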
Beacon interf DR – spectral interference with molecular beacon fluorescence, dose response, artefact control for DNMT1 inhibitor project, biochemical, fluorescent molecular beacon; shares compounds with DNMT1 inh; spectral interference counter-screen; IC50, µM; 200 tested, under 10 active; AID 602382, 2012; call rule not given here
DNMT1 inh conf – DNMT1 methyltransferase inhibitor retest, confirmation, biochemical, molecular beacon, fluorescence, single concentration. shares compounds with DNMT1 inh. DNMT1 molecular beacon HinP1I cleavage. inhibition, % at 10 µM. 2,300 compounds, 8% hits;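 active means average inhibition of at least 30% in the single-concentration confirmation test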
Beacon interf – counter-screen for DNMT1 inhibitors: spectral interference | shares compounds with DNMT1 inh | DNMT1 molecular beacon spectral interference counterscreen, fluorescence 485/520 | activation (fluorescence interference), % at 10 µM | 2,300 compounds, 1% hits;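 active means activation of at least 30% at 10 µM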;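 further: DNMT1 catalytic domain with a HinP1I cleavage step and a FAM/dabcyl DNA beacon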
* marks the source's active call; other numbers are inactive results; x = not tested or not shown.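 How the source made its calls, unless noted: active means inhibition of at least 30% at 20 µM; inactive means the rest.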

SMILES	STEP block	DNMT1 inh	SUMO1-SIM PPI	LMPTP block	Scp1 inh	Scp1 confirm	MG interference	Scp-1 Tm shift	DNMT1 inh conf	Beacon interf	others
CCCCCNC(=O)c1nc(-c2c(F)cccc2F)oc1-c1ccccc1	x	x	4	4	x	x	x	x	x	x
CCn1c(SCC(=O)OC)nc2sc3c(c2c1=O)CCC3	7	70*	4	6	57*	64*	-11	-1	5	4
O=C(NCc1ccco1)c1c2c(nc3ccccc13)CCC2	2	84*	12	28	66*	51*	-18	8.3*	3	3
Cc1ccc(NC(=O)CN2C(=O)N/C(=C\c3cccn3-c3cccc(C(=O)O)c3)C2=O)cc1	12	91*	5	15	67*	55*	-20	6.2*	60*	0	Beacon interf DR=>99
CC1CC(CC(=O)Nc2nc(-c3ccccc3)cs2)C(=O)O1 (centres undefined)	3	8	2	-2	-4	-10	-5	x	x	x
N=C1C(c2nc3ccccc3s2)=C(O)CN1NC(=O)c1c[nH]c2ccccc12	37	65*	-7	35	64*	54*	-15	4	2	0
O=C(Nc1ccc(-n2nncc2-c2ccco2)cc1)c1cccc(F)c1	-2	-6	-2	0	-2	x	x	x	x	x
O=C(CCC1CC(=O)Nc2ccccc21)NCc1ccccc1 (centres undefined)	-1	-4	-1	1	-4	x	x	x	x	x
Cc1ccccc1CSCC(=O)NC(=O)NCc1ccco1	7	76*	6	12	56*	73*	-7	-15	0	5
O=P(c1ccccc1)(c1ccccc1)c1cc(S(=O)(=O)O)ccc1O	98*	83*	15	29	88*	60*	-13	-18	3	-1
Cc1cccc(C)c1NC(=O)C(c1ccccc1)N(C)CCc1ccccc1 (centres undefined)	2	6	-2	0	x	x	x	x	x	x
O=C(OCc1cc(=O)n2c(n1)sc1ccccc12)c1ccc(O)cc1	3	56*	9	2	64*	53*	-21	-9	1	2
N#Cc1ccccc1S(=O)(=O)N1CCN(C(=O)C2COc3ccccc3O2)CC1 (centres undefined)	6	67*	3	19	74*	73*	-10	-9	2	4
C=C(C)CCOC(=O)C(CC(=O)O)NCc1ccco1 (centres undefined)	7	63*	23	0	86*	67*	-10	-9	3	1
CCCCC1Cc2[nH][nH]c(=O)c2C(c2ccc(Cl)cc2)O1 (centres undefined)	x	x	0	-2	x	x	x	x	x	x
COc1cc(NC(=O)CCc2c(C)noc2C)c(Cl)cc1C(=O)O	2	8	1	0	25	x	x	x	x	x
COc1ccc(CNC(=O)COC(=O)c2ccc(S(=O)(=O)NCc3ccco3)cc2)cc1	6	51*	2	2	55*	61*	-12	-1	0	1
N#Cc1ccccc1CN1C(=O)S/C(=C/c2cccn2-c2ccc(C(=O)O)cc2)C1=O	12	106*	-13	14	92*	63*	-21	-3	4	1
Cc1ccc(S(=O)(=O)N2CCN(C)CC2)c2nsnc12	1	-1	-30	0	-4	x	x	x	x	x
CC(C)CCN1CC(C(=O)NCCC2=CCCCC2)CC1=O (centres undefined)	-2	3	3	-1	0	-21	-19	x	x	x
COCCNC(=O)CSc1ccc(Cl)cc1	-2	6	0	-1	-5	x	x	x	x	x
CC(=O)c1c(C)oc2ccc(NS(=O)(=O)c3ccc(C)cc3)cc12	0	3	-1	3	-4	x	x	x	x	x
CC(=O)N1Cc2cc(C(=O)NCC(F)(F)F)nc(-c3cccc(-c4cc5ccccc5o4)c3)c2[C@H]1CCO	x	x	-3	0	x	x	x	x	x	x
COc1ccc(N2Cc3cccc(C(=O)N4CCN(C(=O)c5ccco5)CC4)c3C2=O)cc1	3	80*	9	10	92*	60*	-18	3	29	-2	Beacon interf DR=>99
Cc1cccc(NC(=O)CNC(=O)CCc2nc3sc4c(c3c(=O)[nH]2)CCCC4)c1C	12	84*	21	36	73*	75*	-15	13*	26	14
O=C(Nc1sc2c(c1C(=O)O)CCCC2)C(=O)N1CCOCC1	7	-3	-3	-1	-3	x	x	x	x	x
CN(CC(=O)Nc1cccc(F)c1)C(=O)c1cccc(-n2cccc2)c1	0	91*	15	8	77*	61*	-13	6.7*	13	0
COc1ccc(OC)c([N+](=O)[O-])c1C(N)=O	21	75*	5	14	68*	62*	-7	-10	2	-2
CN(C)c1ccc(CNS(=O)(=O)c2csc(C(N)=O)c2)cc1	0	3	-2	-1	3	-14	-8	x	x	x
COc1ccc(O)c(/C=N/NC(=O)c2c(C)nnn2-c2nonc2N)c1	68*	96*	-5	16	100*	86*	-9	-12	6	1
